According to ChEMBL document CHEMBL1123760, “Synthesis and oral antifungal activity of novel azolylpropanolones and related compounds” (1987):
In brackets after ≈: the same amount, converted by molar mass.

Assays:
Format in all cases: functional
Aspergillus fumigatus = experiment: In vitro antifungal activity against Aspergillus fumigatus
How it was run: (§1)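 Broth microdilution MIC in Sabouraud's glucose broth; final inocula 1 × 10^5 cells/mL (yeast) or 1 × 10^5 conidia/mL (mold and dermatophyte).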

Candida albicans [1] = experiment: In vitro antifungal activity against Candida albicans; how it was run: as §1
Candida albicans [2] = experiment: Minimum effective concentration for inhibition of pseudomycelium formation in Candida albicans; settings: for minimal effective concentration: Candida albicans, read-out: MEC
How it was run: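 C. albicans KE-2 (clinical isolate) at a final 1 × 10^6 yeast cells/mL in EMEM with 20% calf serum; compounds diluted by the same microtiter system as for MICs. After incubation, wells were Giemsa-stained (5% in phosphate buffer) and read by microscope. MEC is the lowest concentration preventing typical pseudomycelium formation.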

Trichophyton benhamiae = experiment: In vitro antifungal activity against Trichophyton asteroides; how it was run: as §1
Mus musculus = experiment: Ratio of in vivo number of survivors / total infected; parameters: reference not given here
[3] = Aspergillus fumigatus, read-out: MIC
[4] = Candida albicans, read-out: MIC
[5] = Trichophyton benhamiae, read-out: MIC

Row | MIC (Aspergillus fumigatus; [3]) [µg/mL] | MIC (Candida albicans [1]; [4]) [µg/mL] | MIC (Trichophyton benhamiae; [5]) [µg/mL] | MIC (Trichophyton benhamiae) [µg/mL] | MIC (Aspergillus fumigatus) [µg/mL] | MIC (Candida albicans [1]) [µg/mL] | SMILES | minimal effective concentration (Candida albicans [2]) [µg/mL] | No. of survivors (Mus musculus) | MEC (Candida albicans [2]) [µg/mL]
1 | 25 (≈ 56.2 µM) | 50 (≈ 112 µM) | 0.1 (≈ 0.225 µM) |  |  |  | O=S1O[C@H](c2ccc(Cl)cc2)[C@@](Cn2cncn2)(c2ccc(Cl)cc2Cl)O1 (stereo partly drawn) | 0.16 |  | 
2 | > 100 | > 100 | 50 (≈ 138 µM) |  |  |  | O=C(c1ccc(Cl)cc1)C(O)(Cn1cnnc1)c1ccc(Cl)cc1 (stereo not drawn) | > 20 |  | 
3 | 0.2 (≈ 0.487 µM) | 50 (≈ 122 µM) | 0.1 (≈ 0.243 µM) |  |  |  | Clc1ccc([C@H]2OCO[C@]2(Cn2cncn2)c2ccc(Cl)cc2Cl)cc1 | 0.02 |  | 
4 | > 100 | > 100 | 3.1 (≈ 8.72 µM) |  |  |  | COc1ccccc1C(O)C(O)(Cn1cncn1)c1ccccc1OC (stereo not drawn) | 10 |  | 
5 | > 100 | > 100 | 0.8 (≈ 2.21 µM) |  |  |  | O=C(c1ccc(Cl)cc1)C(O)(Cn1cncn1)c1ccccc1Cl (stereo not drawn) | 10 |  | 
6 | > 100 | > 100 | 25 (≈ 58 µM) |  |  |  | O=C(c1ccc(Cl)cc1Cl)C(O)(Cn1cnnc1)c1ccc(Cl)cc1Cl (stereo not drawn) | > 20 |  | 
7 | > 100 | 100 (≈ 289 µM) | 0.8 (≈ 2.31 µM) |  |  |  | O=C(c1ccc(F)cc1)C(O)(Cn1cncn1)c1ccc(Cl)cc1 (stereo not drawn) | 1.25 |  | 
8 | 20 (≈ 51.4 µM) | 100 (≈ 257 µM) | 0.1 (≈ 0.257 µM) |  |  |  | O=C1O[C@H](c2ccccc2)[C@@](Cn2ccnc2)(c2ccc(Cl)cc2Cl)O1 | 0.16 |  | 
9 | > 100 | > 100 | 50 (≈ 152 µM) |  |  |  | CC(C)C(=O)C(O)(Cn1cnnc1)c1ccc(Cl)cc1Cl (stereo not drawn) | 2.5 |  | 
10 | > 100 | > 100 | > 100 |  |  |  | O=C(c1ccc(Cl)cc1Cl)C(O)(Cn1cnnc1)c1ccc(Cl)cc1 (stereo not drawn) | > 20 |  | 
11 | > 100 | > 100 | 0.4 (≈ 1.17 µM) |  |  |  | CC(C)[C@H]1OS(=O)O[C@@]1(Cn1cncn1)c1ccc(Cl)cc1 (stereo partly drawn) | 0.16 |  | 
12 | > 100 | > 100 | > 100 |  |  |  | O=C(c1ccccc1)C(O)(Cn1cnnc1)c1ccccc1 (stereo not drawn) | > 20 |  | 
13 | > 100 | > 100 | 6.3 (≈ 17.7 µM) |  |  |  | O=C1O[C@H](c2ccccc2)[C@@](Cn2cncn2)(c2ccccc2Cl)O1 | 0.31 |  | 
14 | > 100 | > 100 | 0.1 (≈ 0.277 µM) |  |  |  | O=C(c1ccc(Cl)cc1)C(O)(Cn1ccnc1)c1ccc(Cl)cc1 (stereo not drawn) | 20 |  | 
15 | > 100 | > 100 | 1.6 (≈ 4.95 µM) |  |  |  | Cc1ccc(C(O)C(O)(Cn2cncn2)c2ccc(C)cc2)cc1 (stereo not drawn) | 2.5 |  | 
16 | > 100 | > 100 | 25 (≈ 70.3 µM) |  |  |  | COc1ccc(C(O)C(O)(Cn2cncn2)c2ccc(OC)cc2)cc1 (stereo not drawn) | > 20 |  | 
17 | 100 (≈ 340 µM) | > 100 | 0.2 (≈ 0.681 µM) |  |  |  | CC(C)C(O)(Cn1cncn1)C(=O)c1ccc(Cl)cc1 (stereo not drawn) | 0.63 |  | 
18 | > 100 | > 100 | 1.6 (≈ 4.43 µM) |  |  |  | CC(O)(c1ccc(Cl)cc1)C(O)(Cn1ccnc1)c1ccc(F)cc1 (stereo not drawn) | 10 |  | 
19 | > 100 | > 100 | > 100 |  |  |  | O=C(c1ccc(F)cc1)C(O)(Cn1cnnc1)c1ccc(F)cc1 (stereo not drawn) | > 20 |  | 
20 | > 100 | > 100 | 0.1 (≈ 0.262 µM) |  |  |  | OC(c1ccc(Cl)cc1Cl)C(O)(Cn1cncn1)c1ccc(F)cc1 (stereo not drawn) | 0.31 |  | 
21 | > 100 | > 100 | 1.6 (≈ 4.25 µM) |  |  |  | O=C(c1ccc(Cl)cc1Cl)C(O)(Cc1ccccc1)Cn1cncn1 (stereo not drawn) | 5 |  | 
22 | > 100 | > 100 |  | 25 (≈ 58.9 µM) |  |  | O=C1O[C@H](c2ccc(Cl)cc2)[C@](Cn2cncn2)(c2ccc(Cl)cc2Cl)O1 (relative stereo) |  |  | >20

Row | MIC (Aspergillus fumigatus; [3]) [µg/mL] | MIC (Candida albicans [1]; [4]) [µg/mL] | MIC (Trichophyton benhamiae; [5]) [µg/mL] | MIC (Trichophyton benhamiae) [µg/mL] | MIC (Aspergillus fumigatus) [µg/mL] | MIC (Candida albicans [1]) [µg/mL] | SMILES | minimal effective concentration (Candida albicans [2]) [µg/mL] | No. of survivors (Mus musculus) | MEC (Candida albicans [2]) [µg/mL]
23 | > 100 | 50 (≈ 137 µM) |  | 12.5 (≈ 34.3 µM) |  |  | OC(c1ccc(Cl)cc1)C(O)(Cn1cncn1)c1ccc(Cl)cc1 (stereo in doubt; 89) |  |  | 20
24 | > 100 | > 100 |  | 0.8 (≈ 2.7 µM) |  |  | CC(C)C(O)C(O)(Cn1cncn1)c1ccc(Cl)cc1 (stereo in doubt; 100) |  |  | 0.16
25 | > 100 | > 100 |  | 0.8 (≈ 2.3 µM) |  |  | OC(c1ccc(F)cc1)C(O)(Cn1cncn1)c1ccc(Cl)cc1 (stereo in doubt; 103) |  |  | 0.31
26 | > 100 | > 100 |  | 6.3 (≈ 21.3 µM) |  |  | CCCC(O)C(O)(Cn1cncn1)c1ccc(Cl)cc1 (stereo in doubt; 107) | 0.16 |  | 
27 |  | > 100 |  | 0.1 (≈ 0.251 µM) | 25 (≈ 62.7 µM) |  | OC(c1ccc(Cl)cc1)C(O)(Cn1cncn1)c1ccc(Cl)cc1Cl (stereo in doubt; 108) |  |  | 0.04
28 |  |  |  | 12.5 (≈ 31.4 µM) | >100 | 100 (≈ 251 µM) | OC(c1ccc(Cl)cc1)C(O)(Cn1cncn1)c1ccc(Cl)cc1Cl (stereo in doubt; 109) |  |  | 20
29 | > 100 | > 100 | 0.2 (≈ 0.471 µM) |  |  |  | O=C1O[C@H](c2ccc(Cl)cc2)[C@@](Cn2cncn2)(c2ccc(Cl)cc2Cl)O1 (stereo in doubt; 115) | 0.04 |  | 
30 | > 100 | > 100 |  | 25 (≈ 61.4 µM) |  |  | OC(Cn1cncn1)(c1ccc(F)cc1)C(O)(c1ccccc1)c1ccc(F)cc1 (stereo in doubt; 165) | > 20 |  | 
31 | 12.5 (≈ 33 µM) | > 100 | 0.1 (≈ 0.264 µM) |  |  |  | CC(O)(c1ccccc1)C(O)(Cn1cncn1)c1ccc(Cl)cc1Cl (stereo in doubt; 166) | 0.04 |  | 
32 |  |  |  | 0.1 (≈ 0.264 µM) | 25 (≈ 66.1 µM) | 50 (≈ 132 µM) | CC(O)(c1ccccc1)C(O)(Cn1cncn1)c1ccc(Cl)cc1Cl (stereo in doubt; 167) |  |  | 0.08
33 | 50 (≈ 145 µM) | > 100 | 0.1 (≈ 0.29 µM) |  |  |  | CC(C)C(C)(O)C(O)(Cn1cncn1)c1ccc(Cl)cc1Cl (stereo in doubt; 169) | 0.08 |  | 
34 |  | > 100 | 0.1 (≈ 0.266 µM) |  | >100 |  | CCC(O)(c1ccc(F)cc1)C(O)(Cn1cncn1)c1ccc(Cl)cc1 (stereo in doubt; 171) |  |  | 0.16
35 | 25 (≈ 63.1 µM) | > 100 | 0.1 (≈ 0.252 µM) |  |  |  | CC(O)(c1ccc(F)cc1)C(O)(Cn1cncn1)c1ccc(Cl)cc1Cl (stereo in doubt; 173) | 0.31 |  | 
36 |  |  |  | 0.1 (≈ 0.252 µM) | 50 (≈ 126 µM) | 100 (≈ 252 µM) | CC(O)(c1ccc(F)cc1)C(O)(Cn1cncn1)c1ccc(Cl)cc1Cl (stereo in doubt; 174) |  |  | 0.31
37 | 25 (≈ 60.6 µM) | > 100 | 0.1 (≈ 0.242 µM) |  |  |  | CC(O)(c1ccc(Cl)cc1)C(O)(Cn1cncn1)c1ccc(Cl)cc1Cl (stereo in doubt; 175) |  |  | 0.31
38 |  |  |  | 0.1 (≈ 0.242 µM) | 50 (≈ 121 µM) | 50 (≈ 121 µM) | CC(O)(c1ccc(Cl)cc1)C(O)(Cn1cncn1)c1ccc(Cl)cc1Cl (stereo in doubt; 176) |  |  | 0.63
39 | 12.5 (≈ 34.5 µM) | > 100 | 0.1 (≈ 0.276 µM) |  |  |  | CC(O)(c1ccc(F)cc1)C(O)(Cn1cncn1)c1ccccc1Cl (stereo in doubt; 182) | 2.5 |  | 
40 | 50 (≈ 124 µM) | > 100 | 0.4 (≈ 0.99 µM) |  |  |  | CCCCC(O)(c1ccc(F)cc1)C(O)(Cn1cncn1)c1ccccc1Cl (stereo in doubt; 189) |  |  | 20
41 | > 100 | > 100 | 0.6 (≈ 1.85 µM) |  |  |  | CCCCC(O)(Cn1cncn1)C(C)(O)c1ccc(Cl)cc1 (stereo in doubt; 191) | 1.25 |  | 
42 |  |  |  | 0.1 (≈ 0.264 µM) | 50 (≈ 132 µM) | 100 (≈ 264 µM) | CC(O)(c1ccc(Cl)cc1)C(O)(Cn1cncn1)c1ccc(Cl)cc1 (stereo in doubt; 193) |  |  | 0.36
43 | > 100 | 50 (≈ 132 µM) |  | 0.8 (≈ 2.11 µM) |  |  | CC(O)(c1ccc(Cl)cc1)C(O)(Cn1cncn1)c1ccc(Cl)cc1 (stereo in doubt; 194) |  |  | 2.5

Row | SMILES | MIC (Aspergillus fumigatus; [3]) [µg/mL] | MIC (Candida albicans [1]; [4]) [µg/mL] | MIC (Trichophyton benhamiae; [5]) [µg/mL] | MIC (Trichophyton benhamiae) [µg/mL] | MIC (Aspergillus fumigatus) [µg/mL] | MIC (Candida albicans [1]) [µg/mL] | minimal effective concentration (Candida albicans [2]) [µg/mL] | No. of survivors (Mus musculus) | MEC (Candida albicans [2]) [µg/mL]
44 | CC(C)[C@H]1OCO[C@]1(Cn1cncn1)c1ccc(Cl)cc1 | 100 (≈ 325 µM) | > 100 | 0.2 (≈ 0.65 µM) |  |  |  | 0.04 | 7 | 
45 | O=C(c1ccccc1Cl)C(O)(Cn1cncn1)c1ccccc1Cl (stereo not drawn) | 50 (≈ 138 µM) | 50 (≈ 138 µM) | 0.1 (≈ 0.276 µM) |  |  |  | 0.08 | 2 | 
46 | OC(c1ccc(F)cc1)C(O)(Cn1cncn1)c1ccc(Cl)cc1Cl (stereo in doubt; 105) |  |  |  | 25 (≈ 65.4 µM) | >100 | >100 |  |  | 5
47 | CC(O)(c1ccc(F)cc1)C(O)(Cn1cncn1)c1ccc(F)cc1 (stereo in doubt; 160) |  |  |  | 0.1 (≈ 0.29 µM) | 25 (≈ 72.4 µM) |  |  | 2 | 0.16
48 | CC(O)(c1ccc(F)cc1)C(O)(Cn1cncn1)c1ccc(F)cc1 (stereo in doubt; 161) |  | > 100 | 0.2 (≈ 0.579 µM) |  | 100 (≈ 290 µM) |  |  |  | 2.5
49 | CC(O)(c1ccc(F)cc1)C(O)(Cn1cncn1)c1ccc(Cl)cc1 (stereo in doubt; 163) | > 100 | 100 (≈ 276 µM) | 0.2 (≈ 0.553 µM) |  |  |  |  |  | 0.63
